The text below walks through data of ChEMBL document CHEMBL3351948, “Synthesis of gallinamide A analogues as potent falcipain inhibitors and antimalarials” (J Med Chem, 2014).

Calls of active or inactive are those of the source. No cut-off for these calls is given here. *1 amine or outer side, *2 acyl side, *3 side chain or, on linkers, in order; H or OH if unused. Where a SMILES comes first, the peptide text is derived from it. [ ]: non-standard residue; d: D form. The star is where a group is joined. Pentenoic(2E,4S-NH2) = C[C@@H](/C=C/C(=O)[*:2])N[*:1]; X1 = CC[C@H](C)[C@@H](C(=O)*)N(C)C; NHBn = c1ccc(CN*)cc1

Assay [1] deals with T1, Falcipain 2 (Plasmodium falciparum, UniProt Q9N6S8).
T1 sequence (Q9N6S8 whole entry): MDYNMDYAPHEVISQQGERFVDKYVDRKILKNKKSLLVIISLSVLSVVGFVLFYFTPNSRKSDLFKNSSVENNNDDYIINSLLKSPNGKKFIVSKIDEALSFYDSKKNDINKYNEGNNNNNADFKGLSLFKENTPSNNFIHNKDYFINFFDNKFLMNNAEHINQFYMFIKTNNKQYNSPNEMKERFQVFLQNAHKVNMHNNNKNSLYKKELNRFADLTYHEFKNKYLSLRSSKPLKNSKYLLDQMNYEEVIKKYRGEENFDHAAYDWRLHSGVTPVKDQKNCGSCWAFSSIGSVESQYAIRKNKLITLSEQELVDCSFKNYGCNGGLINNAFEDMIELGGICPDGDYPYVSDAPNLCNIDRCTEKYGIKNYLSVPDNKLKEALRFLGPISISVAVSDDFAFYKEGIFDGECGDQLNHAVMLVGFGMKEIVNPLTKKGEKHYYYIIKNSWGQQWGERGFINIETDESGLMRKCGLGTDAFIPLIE
In words: Inhibition of Plasmodium falciparum FP2 using Z-Phe-Arg-AMC as substrate incubated for 30 mins prior to substrate addition measured after 30 mins by fluorescence assay. In a few lines:
(§1)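 The assay read enzyme activity with a fluorescence-based kinetic method and reported IC50 in nM. Values are means with standard error of the mean from three experiments.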

Assay [2] is described as follows: Inhibition of Plasmodium falciparum FP3 using Z-Phe-Arg-AMC as substrate incubated for 30 mins prior to substrate addition measured after 30 mins by fluorescence assay. In a few lines: as §1
The test system of assay [3] is Plasmodium falciparum. In words: Antiplasmodial activity against chloroquine-sensitive Plasmodium falciparum 3D7 infected in human erythrocytes by [3H]-hypoxanthine incorporation assay. The assay is classed as functional, organism-based. An outline of the steps:
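IC50 against the chloroquine-sensitive 3D7 strain was measured by [3H]-hypoxanthine incorporation in cultured parasites. Values are means with standard error of the mean from three experiments.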

Assay [4] relates to Plasmodium falciparum. Put plainly: Antiplasmodial activity against multidrug-resistant Plasmodium falciparum Dd2 infected in human erythrocytes by [3H]-hypoxanthine incorporation assay. The assay is classed as functional, organism-based. In a few lines:
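Chloroquine-resistant P. falciparum Dd2 strain; IC50 reported with standard error of the mean from three experiments.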

A short description of assay [5]: Cytotoxicity against […] cells assessed as cell viability by AlamarBlue assay. The format is cell-based. The settings on record: Homo sapiens. In general terms: Resazurin is reduced to fluorescent resorufin, in cell work by metabolically active cells.
Assay [6] concerns Plasmodium falciparum. Put plainly: Inhibition of Plasmodium falciparum AP-M1.
For assay [7], the system named is Plasmodium falciparum. In words: Inhibition of Plasmodium falciparum AP-M17.
Assay [8] deals with Plasmodium falciparum. Put plainly: Inhibition of Plasmodium falciparum AP-M18.
The target of assay [9] is Procathepsin L (Homo sapiens) (UniProt P07711). In words: Inhibition of human cathepsin L expressed in Pichia pastoris using N-Cbz-Phe-Arg-7-amino-4-methylcoumarin as substrate incubated for 90 mins prior to substrate addition measured after 30 mins by fluorescence assay.
Assay [10] has as its system Plasmodium falciparum. Put plainly: Antiplasmodial activity against Plasmodium falciparum 3D7 trophozoite stage assessed as swollen food vacuole at <5 nM after 3 days by Giemsa staining-based assay. The format is functional, organism-based.
The test system of assay [11] is Plasmodium falciparum. Put plainly: Antiplasmodial activity against Plasmodium falciparum 3D7 trophozoite stage assessed as swollen food vacuole after 3 days by Giemsa staining-based assay. The assay is classed as functional, organism-based.
Assay [12] relates to Plasmodium falciparum. Put plainly: Antiplasmodial activity against Plasmodium falciparum 3D7. The format is functional, organism-based. An outline of the steps:
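Chloroquine-sensitive P. falciparum 3D7 cultures; growth inhibition read out as [3H]-hypoxanthine incorporation; IC50 reported with standard error of the mean from three experiments.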

Assay [13] in a line: Inhibition of FP1 in Plasmodium falciparum trophozoite stage after 1 hr by SDS-PAGE analysis.
For assay [14], the target named is T1, Falcipain 2. Put plainly: Inhibition of FP2 in Plasmodium falciparum trophozoite stage after 1 hr by SDS-PAGE analysis.
In assay [15] the target is T1, Falcipain 2. Put plainly: Inhibition of FP2' in Plasmodium falciparum trophozoite stage after 1 hr by SDS-PAGE analysis.
The nature of assay [16]: Inhibition of FP3 in Plasmodium falciparum trophozoite stage after 1 hr by SDS-PAGE analysis.

Sequence of Procathepsin L (Homo sapiens) (P07711 114-333 limits assumed): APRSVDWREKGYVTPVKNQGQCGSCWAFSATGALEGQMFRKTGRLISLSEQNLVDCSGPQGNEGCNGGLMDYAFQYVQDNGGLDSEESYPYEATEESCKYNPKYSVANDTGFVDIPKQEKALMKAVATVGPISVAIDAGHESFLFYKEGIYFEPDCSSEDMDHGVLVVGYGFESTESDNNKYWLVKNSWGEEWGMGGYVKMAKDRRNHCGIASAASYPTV

Take `COC1=CC(=O)N(C(=O)/C=C/[C@H](C)NC(=O)[C@H](CC(C)C)NC(=O)[C@H](CC(C)C)NC(=O)[C@H](C(C)C)N(C)C)[C@H]1Cc1c[nH]c2ccccc12`: the IC50 in assay [1] was 12 nM; in assay [2] it was 66.7 nM; in assay [3], 9.7 nM; in assay [4], 29 nM; in assay [5], 8.5 µM. Further, the INH in assay [6], in assay [7] and in assay [8] was above 10 µM in each case. In addition, the inhibition entry in [9] is “Active”. The result in assay [10] was Active.
Consider `COC1=CC(=O)N(C(=O)CC[C@H](C)NC(=O)[C@H](CC(C)C)NC(=O)[C@H](CC(C)C)NC(=O)[C@H](C(C)C)N(C)C)[C@H]1C`, for which the figures for the IC50 in assay [1], in assay [2] and in assay [3] were 3710 nM, above 50000 nM and 4380 nM, respectively. In addition, the result in assay [11] was inactive.
`CO[C@H]1CC(=O)N(C(=O)/C=C/[C@H](C)NC(=O)[C@H](CC(C)C)NC(=O)[C@H](CC(C)C)NC(=O)[C@H](C(C)C)N(C)C)[C@H]1C`: the results for the IC50 in [1], in assay [2] and in [3] were 2.81 nM, 163 nM and 210 nM, respectively. In assay [11], the outcome was Active.
In the case of `COC1=CC(=O)N(C(=O)/C=C/[C@H](C)NC(=O)[C@H](CC(C)C)NC(=O)[C@H](CC(C)C)NC(=O)[C@H](C(C)C)N(C)C)[C@H]1Cc1ccc(O)cc1`, the IC50 in assay [1] turned out to be 5.25 nM; in assay [2], 81.4 nM; in assay [3] it was 20 nM; in assay [4] it was 67 nM; in [5], 18.9 µM. The INH in [6], in assay [7] and in [8] was above 10 µM in each case. The inhibition result in assay [9] was “Active”. Besides, the outcome in [10] was Active.
As for `CC(C)C[C@H](NC(=O)[C@H](CC(C)C)NC(=O)[C@H](C(C)C)N(C)C)C(=O)N[C@@H](C)/C=C/C(=O)N1C(=O)C=C(OCc2ccccc2)[C@@H]1C(C)C`, the IC50 in assay [1] was 6.86 nM; in assay [2], 182 nM; in [3], 62 nM. Further, in assay [10], the outcome was Active.
On to `CC[C@H](C)[C@@H](C(=O)O[C@@H](CC(C)C)C(=O)N[C@@H](CC(C)C)C(=O)N[C@@H](C)/C=C/C(=O)N1C(=O)C=C(OC)[C@@H]1C)N(C)C` [GALLINAMIDE A], for which the IC50 in assay [12] amounted to 50 nM; in [13], 140 nM; in [14] it was 8.5 nM; in assay [15], 8.5 nM; in [16], 22 nM.
With `CC(C)C[C@H](NC(=O)[C@H](CC(C)C)NC(=O)[C@H](C(C)C)N(C)C)C(=O)N[C@@H](C)/C=C/C(=O)N[C@@H](C)C(=O)NCc1ccccc1`, the IC50 in [1] was 11500 nM; in [2] it was above 25000 nM; in [3] it was 320 nM; in assay [4], 378 nM; in assay [5], above 50 µM. Moreover, the outcome in assay [11] was Active. Besides, the INH in [6], in [7] and in assay [8] was above 10 µM each time. Further, the inhibition result in assay [9] was “Active”.
Turning to `CC(C)C[C@H](NC(=O)[C@H](CC(C)C)NC(=O)[C@H](C(C)C)N(C)C)C(=O)N[C@@H](C)/C=C/C(=O)N1CC(OCc2ccccc2)=CC1=O`, the values for the IC50 in assay [1], in assay [2] and in assay [3] were 9.59 nM, 196 nM and 96 nM, respectively. Further, in assay [10], the outcome was Active.
In the case of `COC1=CC(=O)N(C(=O)/C=C/[C@H](C)NC(=O)[C@H](CC(C)C)NC(=O)[C@H](CC(C)C)NC(=O)[C@H](C(C)C)N(C)C)C1`, the IC50 in assay [1] is 24.8 nM; in [2] it was 225 nM; in [3] it was 57.3 nM; in [4], 419 nM; in assay [5], 16.3 µM. In addition, the INH in assay [6], in assay [7] and in assay [8] was above 10 µM each time. Further, in assay [9], the inhibition entry is “Active”. For the same compound, in assay [10], the outcome was Active.
Take `CC[C@H](C)[C@@H](C(=O)N[C@@H](CC(C)C)C(=O)N[C@@H](CC(C)C)C(=O)N[C@H](C(=O)N[C@@H](C)/C=C/C(=O)N[C@@H](C)C(=O)NCc1ccccc1)C(C)C)N(C)C` (X1-LLV[Pentenoic(2E,4S-NH2)]A-NHBn): the IC50 in [1], in assay [2] and in [3] was above 50000 nM throughout. For the same compound, the result in [11] was Active.
Consider `CC[C@H](C)[C@@H](C(=O)N[C@@H](CC(C)C)C(=O)N[C@@H](CC(C)C)C(=O)N[C@H](C(=O)N[C@@H](C)/C=C/C(=O)N[C@@H](C)C(=O)N1C[C@@H](O)C[C@H]1C(=O)OC)C(C)C)N(C)C`, for which the IC50 in assay [1], in assay [2] and in assay [3] was above 50000 nM each time. Further, the outcome in assay [11] was Active.
As to `COC1=CC(=O)N(C(=O)/C=C/[C@H](C)NC(=O)[C@H](CC(C)C)NC(=O)[C@H](CC(C)C)NC(=O)[C@H](C(C)C)N(C)C)[C@H]1C(C)C`, the IC50 in assay [1] is 9.52 nM; in [2], 131 nM; in assay [3], 16.6 nM; in assay [4], 165 nM; in [5] it was 9.65 µM. Further, the INH in assay [6], in [7] and in [8] was above 10 µM each time. Besides, the inhibition entry in assay [9] is “Active”. Moreover, the result in assay [10] was Active.
For `CC(C)C[C@H](NC(=O)[C@H](CC(C)C)NC(=O)[C@@H]1CCCN1C)C(=O)N[C@@H](C)/C=C/C(=O)N[C@@H](C)C(=O)NCc1ccccc1`, the IC50 stood at 6000 nM in assay [1], 46000 nM in assay [2] and 6600 nM in assay [3]. The result in assay [11] was Active.
For `CC[C@H](C)[C@@H](C(=O)N[C@@H](CC(C)C)C(=O)N[C@@H](CC(C)C)C(=O)N[C@@H](C)/C=C/C(=O)N[C@@H](C)C(=O)N1C[C@@H](O)C[C@H]1C(=O)OC)N(C)C`, the concentration for half-maximal inhibition (IC50) in assay [1] is 7700 nM; in assay [2] it was above 50000 nM; in [3] it was 1900 nM. For the same compound, in assay [11], the outcome was Active.
The corresponding values for `CC(C)C[C@H](NC(=O)[C@H](CC(C)C)NC(=O)[C@H](C(C)C)N(C)C)C(=O)N[C@@H](C)/C=C/C(=O)N[C@@H](C)C(=O)Nc1nccs1` are 2500 nM, 34000 nM, 1100 nM and “Active”.
The corresponding values for `CO[C@H]1CC(=O)N(C(=O)CC[C@H](C)NC(=O)[C@H](CC(C)C)NC(=O)[C@H](CC(C)C)NC(=O)[C@H](C(C)C)N(C)C)[C@H]1C` are above 50000 nM, above 50000 nM, above 50000 nM and “inactive”.
As to `CC[C@H](C)[C@@H](C(=O)N[C@@H](CC(C)C)C(=O)N[C@@H](CC(C)C)C(=O)N[C@@H](C)/C=C/C(=O)N[C@@H](C)C(=O)NCc1ccccc1)N(C)C`, the IC50 was 10500 nM in assay [1]; above 25000 nM in assay [2]; 540 nM in [3]; 421 nM in assay [4]; above 50 µM in assay [5]. For the same compound, in assay [11], the outcome was Active. In addition, the INH in assay [6], in assay [7] and in assay [8] was above 10 µM throughout. In addition, the inhibition entry in assay [9] is “Active”.
Turning to `COC1=CC(=O)N(C(=O)/C=C/[C@H](C)NC(=O)[C@H](CC(C)C)NC(=O)[C@H](CC(C)C)NC(=O)[C@H](C(C)C)N(C)C)[C@H]1C`, the IC50 was 6.78 nM in assay [1]; 292 nM in [2]; 89.3 nM in assay [3]; 302 nM in assay [4]; 14.2 µM in assay [5]. In assay [11], the outcome was Active. In addition, the INH in assay [6], in [7] and in assay [8] was above 10 µM each time. Also, the inhibition entry in [9] was “Active”.
Consider `CC(C)C[C@H](NC(=O)[C@H](CC(C)C)NC(=O)[C@@H](C(C)C)N(C)C)C(=O)N[C@@H](C)/C=C/C(=O)N[C@@H](C)C(=O)NCc1ccccc1`, for which the IC50 was 3400 nM in [1]; above 25000 nM in assay [2]; 5400 nM in assay [3]; 170 nM in [4]; above 50 µM in assay [5]. The result in assay [11] was Active. Further, the INH in [6], in assay [7] and in assay [8] was above 10 µM each time. In assay [9], the inhibition result is “Active”.

In general, IC50 refers to the concentration that gives 50% inhibition.
